Reference: ChEMBL document CHEMBL1126715, “Synthesis and tissue distribution of (m-[125I]iodobenzyl)trozamicol ([125I]MIBT): potential radioligand for mapping central cholinergic innervation” (J Med Chem, 1993)

Columns and labels:
Rattus norvegicus [1] = species: Rattus norvegicus; experiment: Tissue distribution in rat muscle after 60 minutes (n=3); assay type: ADME, organism-based; conditions: in vivo, 1 h
How it was run: (§1)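 Male Wistar rats (200-350 g) under ether, iv [125I]tracer (3-5 μCi in 0.1 mL 50% aqueous EtOH). At 5, 30, 60 or 180 min, blood taken by cardiac puncture and the rat killed by cardiectomy. Organs weighed and γ-counted against 1:100 dilutions of the injected dose; results in % injected dose/g, with range.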

Rattus norvegicus [2] = species: Rattus norvegicus; experiment: Regional kinetics in the remainder of rat brain at 180 minutes; assay type: ADME, organism-based; conditions: in vivo, 3 h
How it was run: (§2)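 Male Wistar rats (n = 4 per time point) under ether received (+)-radiotracer iv (2 μCi in 100 μL 50% aqueous EtOH). They were killed at 30, 120 or 180 min. Brains were partially frozen and dissected into striatum, cerebellum, cortex and remainder. Regions were γ-counted against injected-dose dilutions and expressed as % injected dose/g tissue.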

Rattus norvegicus [3] = species: Rattus norvegicus; experiment: Regional kinetics in the rat cerebellum at 180 minutes; assay type: ADME, organism-based; conditions: in vivo, 3 h; how it was run: as §2
[4] = Ratio of tissue distribution between rat heart and blood after 120 min; assay type: ADME, organism-based
Rattus norvegicus [5] = species: Rattus norvegicus; experiment: Tissue distribution in rat lung after 5 minutes (n=3); assay type: ADME, organism-based; conditions: in vivo
How it was run: (§3)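 Male Wistar rats (200-350 g) under ether anesthesia; radiotracer (3-5 μCi in 0.1 mL 50% aqueous ethanol) given iv. At 5, 30, 60 and 180 min, blood was drawn by cardiac puncture and animals were killed by cardiectomy. Organs were weighed and γ-counted against a 1:100 dilution of the injected dose. Results are given as % injected dose/g tissue; ratios are taken between tissue levels.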

Rattus norvegicus [6] = species: Rattus norvegicus; experiment: Regional kinetics in the remainder of rat brain at 30 minutes; assay type: ADME, organism-based; conditions: in vivo, 0.5 h; how it was run: as §2
Rattus norvegicus [7] = species: Rattus norvegicus; experiment: Ratio of regional kinetics between rat brain caudate and cortex at 180 minutes; assay type: ADME, organism-based; conditions: in vivo, 3 h
How it was run: (§4)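 Male Wistar rats (n = 4/group) under ether anesthesia, iv (+)-[125I]MIBT (2 μCi in 100 μL 50% aqueous EtOH); killed at 30, 120, 180 min. Brains partially frozen, dissected into striatum, cerebellum, cortex and remainder; radioactivity counted, % dose/g vs injected-dose dilutions; caudate/cortex and caudate/cerebellum ratios.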

Rattus norvegicus [8] = species: Rattus norvegicus; experiment: Effect of 4-aminobenzovesamicol on the regional distribution of compound in the remainder of rat brain (n=4) [0.21 (0.17-0.23)]; assay type: ADME, organism-based; conditions: in vivo
Rattus norvegicus [9] = species: Rattus norvegicus; experiment: Regional kinetics in the rat cerebellum at 120 minutes; assay type: ADME, organism-based; conditions: in vivo, 2 h
How it was run: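 Male Wistar rats under ether anaesthesia, iv (+)-[125I]tracer (2 μCi in 100 μL 50% aqueous EtOH); killed at 30, 120 or 180 min. Brains partially frozen and dissected into striatum, cerebellum, cortex and remainder, then counted for radioactivity. Results are % injected dose/g, calculated against counted dilutions of the injected dose.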

Rattus norvegicus [10] = species: Rattus norvegicus; experiment: Tissue distribution in rat liver after 5 minutes (n=3); assay type: ADME, organism-based; conditions: in vivo; how it was run: as §1
Rattus norvegicus [11] = species: Rattus norvegicus; experiment: Ratio of regional kinetics between rat brain caudate and cortex at 30 minutes; assay type: ADME, organism-based; conditions: in vivo, 0.5 h; how it was run: as §4
Rattus norvegicus [12] = species: Rattus norvegicus; experiment: Tissue distribution in rat gonads after 180 minutes (n=3); assay type: ADME, organism-based, Gonad; conditions: in vivo, 3 h; how it was run: as §3
Rattus norvegicus [13] = species: Rattus norvegicus; experiment: Effect of vesamicol on the accumulation in rat brain [0.51 (0.45-0.66)]; assay type: ADME, organism-based; conditions: in vivo
How it was run: (§5)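 Male Wistar rats (n = 4/group) given iv vehicle (100 μL 50% aqueous EtOH) or dl-vesamicol (1.01 μmol/kg); 15 min later iv radiotracer (2.0 μCi in 100 μL 50% aqueous EtOH); killed 30 min post-tracer. Blood by cardiac puncture, organs weighed and γ-counted vs 1:100 injected-dose dilution; % dose/g tissue (range); tissue/blood ratios.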

Rattus norvegicus [14] = species: Rattus norvegicus; experiment: Effect of vesamicol on the accumulation in rat blood [0.05 (0.04-0.06)]; assay type: ADME, organism-based; conditions: in vivo; how it was run: as §5
Rattus norvegicus [15] = species: Rattus norvegicus; experiment: Tissue distribution in rat blood after 30 minutes (n=3); assay type: ADME, organism-based; conditions: in vivo, 0.5 h; how it was run: as §3
Rattus norvegicus [16] = species: Rattus norvegicus; experiment: Tissue distribution in rat muscle after 30 minutes (n=3); assay type: ADME, organism-based; conditions: in vivo, 0.5 h; how it was run: as §1
Rattus norvegicus [17] = species: Rattus norvegicus; experiment: Tissue distribution in rat gonads after 60 minutes (n=3); assay type: ADME, organism-based, Gonad; conditions: in vivo, 1 h; how it was run: as §1
Rattus norvegicus [18] = species: Rattus norvegicus; experiment: Effect of haloperidol on the regional distribution of compound in the rat brain caudate-putamen (n=4) [0.75 (0.60-0.85)]; assay type: ADME, organism-based; conditions: in vivo
Rattus norvegicus [19] = species: Rattus norvegicus; experiment: Tissue distribution in rat thyroid after 30 minutes (n=3); assay type: ADME, organism-based, Thyroid gland; conditions: in vivo, 0.5 h; how it was run: as §3
Rattus norvegicus [20] = species: Rattus norvegicus; experiment: Effect of 4-aminobenzovesamicol on the regional distribution of compound in the rat brain cortex (n=4) [0.23 (0.19-0.25)]; assay type: ADME, organism-based; conditions: in vivo
Rattus norvegicus [21] = species: Rattus norvegicus; experiment: Tissue distribution in rat lung after 180 minutes (n=3); assay type: ADME, organism-based; conditions: in vivo, 3 h; how it was run: as §1
Rattus norvegicus [22] = species: Rattus norvegicus; experiment: Ratio of regional kinetics between rat brain caudate and cerebellum at 30 minutes; assay type: ADME, organism-based; conditions: in vivo, 0.5 h; how it was run: as §4
Rattus norvegicus [23] = species: Rattus norvegicus; experiment: Ratio of tissue distribution between rat heart and blood after 60 min; assay type: ADME, organism-based; conditions: other tissue, 1 h; how it was run: as §3
Rattus norvegicus [24] = species: Rattus norvegicus; experiment: Ratio of regional kinetics between rat brain caudate and cortex at 120 minutes; assay type: ADME, organism-based; conditions: in vivo, 2 h; how it was run: as §4
Rattus norvegicus [25] = species: Rattus norvegicus; experiment: Effect of haloperidol on the regional distribution of compound in the rat cerebellum (n=4) [0.22 (0.18-0.24)]; assay type: ADME, organism-based; conditions: in vivo
Rattus norvegicus [26] = species: Rattus norvegicus; experiment: Regional kinetics in the rat brain caudate-putamen at 120 minutes; assay type: ADME, organism-based; conditions: in vivo, 2 h; how it was run: as §2
Rattus norvegicus [27] = species: Rattus norvegicus; experiment: Ratio of tissue distribution between rat brain and blood after 30 min; assay type: ADME, organism-based; conditions: 0.5 h
How it was run: (§6)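 Male Wistar rats (200-350 g) under ether anesthesia, iv radiotracer (3-5 μCi in 0.1 mL 50% aqueous ethanol). At 5, 30, 60, 180 min blood taken by cardiac puncture, animal killed by cardiectomy; organs weighed, γ-counted against 1:100 injected-dose dilution; % injected dose/g tissue; brain/blood ratio.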

[28] = Ratio of tissue distribution between rat heart and blood after 5 min; assay type: ADME, organism-based; conditions: heart and blood; how it was run: as §3
Rattus norvegicus [29] = species: Rattus norvegicus; experiment: Tissue distribution in rat muscle after 5 minutes (n=3); assay type: ADME, organism-based; conditions: in vivo; how it was run: as §3
Rattus norvegicus [30] = species: Rattus norvegicus; experiment: Tissue distribution in rat liver after 180 minutes (n=3); assay type: ADME, organism-based; conditions: in vivo, 3 h; how it was run: as §1
Rattus norvegicus [31] = species: Rattus norvegicus; experiment: Tissue distribution in rat lung after 30 minutes (n=3); assay type: ADME, organism-based; conditions: in vivo, 0.5 h; how it was run: as §3
Rattus norvegicus [32] = species: Rattus norvegicus; experiment: Tissue distribution in rat spleen after 180 minutes (n=3); assay type: ADME, organism-based; conditions: in vivo, 3 h; how it was run: as §3
Rattus norvegicus [33] = species: Rattus norvegicus; experiment: Tissue distribution in rat liver after 60 minutes (n=3); assay type: ADME, organism-based; conditions: in vivo, 1 h; how it was run: as §3
Rattus norvegicus [34] = species: Rattus norvegicus; experiment: Tissue distribution in rat lung after 60 minutes (n=3); assay type: ADME, organism-based; conditions: in vivo, 1 h; how it was run: as §3
Rattus norvegicus [35] = species: Rattus norvegicus; experiment: Effect of vesamicol on the accumulation in rat thyroid [1.77 (1.47-1.93)]; assay type: ADME, organism-based, Thyroid gland; conditions: in vivo
How it was run: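 Male Wistar rats. Pretreatment at t = 0 was iv vehicle (50% aqueous EtOH) or iv dl-vesamicol (1.01 μmol/kg). At 15 min, iv [125I]tracer (2.0 μCi in 100 μL 50% aqueous EtOH) was given; rats were killed 30 min later. Tissues were weighed and γ-counted, and values expressed as % injected dose/g; n = 4 per group.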

Rattus norvegicus [36] = species: Rattus norvegicus; experiment: Ratio of regional kinetics between rat brain caudate and cerebellum at 180 minutes; assay type: ADME, organism-based; conditions: in vivo, 3 h; how it was run: as §4
Rattus norvegicus [37] = species: Rattus norvegicus; experiment: Tissue distribution in rat brain after 30 minutes (n=3); assay type: ADME, organism-based; conditions: in vivo, 0.5 h; how it was run: as §3
Rattus norvegicus [38] = species: Rattus norvegicus; experiment: Tissue distribution in rat kidney after 5 minutes (n=3); assay type: ADME, organism-based; conditions: in vivo; how it was run: as §3
Rattus norvegicus [39] = species: Rattus norvegicus; experiment: Ratio of tissue distribution between rat brain and blood after 180 min; assay type: ADME, organism-based; conditions: 3 h; how it was run: as §6
Rattus norvegicus [40] = species: Rattus norvegicus; experiment: Tissue distribution in rat muscle after 180 minutes (n=3); assay type: ADME, organism-based; conditions: in vivo, 3 h; how it was run: as §3
Rattus norvegicus [41] = species: Rattus norvegicus; experiment: Tissue distribution in rat blood after 60 minutes (n=3); assay type: ADME, organism-based; conditions: in vivo, 1 h; how it was run: as §1
Rattus norvegicus [42] = species: Rattus norvegicus; experiment: Effect of haloperidol on the regional distribution of compound in the remainder of rat brain (n=4) [0.33 (0.28-0.40)]; assay type: ADME, organism-based; conditions: in vivo
Rattus norvegicus [43] = species: Rattus norvegicus; experiment: Tissue distribution in rat spleen after 30 minutes (n=3); assay type: ADME, organism-based; conditions: in vivo, 0.5 h; how it was run: as §3

Question: Which results are given for `O[C@@H]1CCN(Cc2cccc([125I])c2)C[C@H]1N1CCC(c2ccccc2)CC1` (stereo in doubt; (+))?
Answer: Dose/g (Rattus norvegicus [1]): 0.11%; Dose/g (Rattus norvegicus [2]): 0.25%; Dose/g (Rattus norvegicus [3]): 0.17%; Kp at 2 h [4]: 1.6; Dose/g (Rattus norvegicus [5]): 3.67%; Dose/g (Rattus norvegicus [6]): 0.59%; Ratio (Rattus norvegicus [7]): 1.93; Dose/g (Rattus norvegicus [8]): 0.15%; Dose/g (Rattus norvegicus [9]): 0.28%; Dose/g (Rattus norvegicus [10]): 1.6%; Ratio (Rattus norvegicus [11]): 0.98; Dose/g (Rattus norvegicus [12]): 0.16%; Dose/g (Rattus norvegicus [13]): 0.3%; Dose/g (Rattus norvegicus [14]): 0.05%; Dose/g (Rattus norvegicus [15]): 0.12%; Dose/g (Rattus norvegicus [16]): 0.16%; Dose/g (Rattus norvegicus [17]): 0.17%; Dose/g (Rattus norvegicus [18]): 0.99%; Dose/g (Rattus norvegicus [19]): 2.33%; Dose/g (Rattus norvegicus [20]): 0.15%; Dose/g (Rattus norvegicus [21]): 0.39%; Ratio (Rattus norvegicus [22]): 1.2; Ratio (Rattus norvegicus [23]): 1.7; Ratio (Rattus norvegicus [24]): 1.68; Dose/g (Rattus norvegicus [25]): 0.09%; Dose/g (Rattus norvegicus [26]): 0.67%; Ratio (Rattus norvegicus [27]): 3.18; Kp at 5 min [28]: 4.68; Dose/g (Rattus norvegicus [29]): 0.34%; Dose/g (Rattus norvegicus [30]): 1.18%; Dose/g (Rattus norvegicus [31]): 1.21%; Dose/g (Rattus norvegicus [32]): 0.44%; Dose/g (Rattus norvegicus [33]): 1.91%; Dose/g (Rattus norvegicus [34]): 0.82%; Dose/g (Rattus norvegicus [35]): 2.02%; Ratio (Rattus norvegicus [36]): 2.95; Dose/g (Rattus norvegicus [37]): 0.36%; Dose/g (Rattus norvegicus [38]): 2.25%; Ratio (Rattus norvegicus [39]): 2.35; Dose/g (Rattus norvegicus [40]): 0.08%; Dose/g (Rattus norvegicus [41]): 0.09%; Dose/g (Rattus norvegicus [42]): 0.17%; Dose/g (Rattus norvegicus [43]): 1.07%
